Bioassay records as filed in PubChem.
TbHK1 inh = blocks Trypanosoma brucei hexokinase 1 activity. recombinant TbHK1, G6PDH-coupled NADH A340. inhibition, % at 10 µM. 220,000 compounds, 0.11% hits. AID 1430;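 active = inhibition of 50% or more in the single-dose primary screen; inactive = inhibition below 50%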
Runt-SMMHC FRET = inhibitors of human RUNX1 Runt domain binding to CBFb-SMMHC | 220,000 compounds, 0.74% hits | Q01196+Q13951 | AID 1434 | inhibition, % at 20 µM | Cerulean-Runt/Venus-CBFb-SMMHC FRET ratio 530/480, 1 h;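 active = mean inhibition across duplicate retests at 20 µM reaching about 50%, limit read from the data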;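 also: inhibitors lower the FRET ratio by blocking Runt binding to CBFb-SMMHC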
Runt-CBFb FRET = blocks binding of human RUNX1 Runt domain to CBFb; inhibition, % at 20 µM; 220,000 compounds, 0.46% hits; Q01196+Q13951; Cerulean-Runt/Venus-CBFb FRET ratio 530/480, 1 h;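 active = inhibition over about 50% at 20 µM in the single-dose screen, limit read from the data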
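Schedule: protein complex preformed 1 h, compound exposure 1 h, room temperature, dark; test system: Cerulean-labeled Runt domain protein; amount: 100 nM per protein; buffer or medium: Tris 50 mM pH 7.5, KCl, K2SO4, 0.01% BSA; read-out: loss of energy transfer signal; detection: FRET fluorescence; controls: 5 µM unlabeled CBFb as full-inhibition high control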
14-3-3 Bad PPI = disrupts binding of bovine 14-3-3 zeta to phospho-Bad peptide; P63103; TR-FRET 14-3-3zeta/Dy647-pBad peptide displacement, 1 h; inhibition, % at 21.7 µM; 220,000 compounds, 0.71% hits;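 active = inhibition above about 70%, limit read from the data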
Target sequence (P63103 whole entry, looked up): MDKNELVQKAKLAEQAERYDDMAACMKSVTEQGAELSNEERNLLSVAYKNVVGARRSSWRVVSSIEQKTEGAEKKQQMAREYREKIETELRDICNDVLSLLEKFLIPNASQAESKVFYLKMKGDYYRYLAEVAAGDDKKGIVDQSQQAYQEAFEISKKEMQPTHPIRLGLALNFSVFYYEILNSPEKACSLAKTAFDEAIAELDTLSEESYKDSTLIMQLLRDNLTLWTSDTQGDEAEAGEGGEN
RanGTP-Impb inh = disruptors of Ran-importin-beta complex formation – biochemical, FRET, CFP-Ran, YFP-importin-beta, homogeneous, primary screen; cell-free CFP-Ran/YFP-importin-beta FRET ratio; inhibition, % (no concentration beside the values); 300,000 compounds, 1.1% hits; AID 2216;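 active = more than half of the replicate wells show a fall in the fluorescence ratio signal beyond about 16%, limit read from the data, passing the limit was not always enough; inconclusive = exactly half of the replicate wells pass the set limit; inactive = fewer than half of replicates pass the limit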
Hck-Nef inh = inhibitors of human Hck kinase activated by Nef | P08631 | inhibition, % at 20 µM | Recombinant Hck-YEEI plus Nef, Z-Lyte FRET kinase assay | 220,000 compounds, 0.68% hits;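 active = Hck-Nef kinase inhibition above about 50%, limit read from the data; inactive = inhibition below that limit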
Target sequence (P08631 whole entry, looked up): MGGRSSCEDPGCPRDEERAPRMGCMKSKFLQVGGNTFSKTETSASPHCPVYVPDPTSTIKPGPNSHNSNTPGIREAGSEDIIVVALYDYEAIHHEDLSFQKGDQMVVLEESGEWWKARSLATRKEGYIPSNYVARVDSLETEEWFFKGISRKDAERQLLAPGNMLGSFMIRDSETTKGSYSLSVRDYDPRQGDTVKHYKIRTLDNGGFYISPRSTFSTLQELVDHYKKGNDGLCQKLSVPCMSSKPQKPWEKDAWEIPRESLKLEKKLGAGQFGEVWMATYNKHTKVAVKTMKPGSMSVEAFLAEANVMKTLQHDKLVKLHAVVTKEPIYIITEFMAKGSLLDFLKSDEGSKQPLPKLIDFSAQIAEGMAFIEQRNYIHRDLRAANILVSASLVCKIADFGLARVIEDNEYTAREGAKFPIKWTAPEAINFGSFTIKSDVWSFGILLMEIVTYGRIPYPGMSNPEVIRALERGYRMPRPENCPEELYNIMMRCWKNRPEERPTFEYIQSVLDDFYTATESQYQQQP
Hck Nef conf = Hck-Nef kinase inhibition, confirmation | shares compounds with Hck-Nef inh | Recombinant Hck-YEEI:Nef, Z-Lyte FRET kinase assay | calls only at 10 µM | 1,300 compounds, 28% hits;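 active = average inhibition of at least 50%, with Z-scores no higher than 3 in both the phospho-tyrosine peptide and fluorescence counterscreens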
Large screens that a line does not name were inactive (follow-up assays come after a bar, where shown); [ ] = dose if it differs, or a comment. Sampled rows, rich in hits. Any-hit rate of the full collection: about 2.2%.

O=C(NCCc1ccc(Cl)cc1)c1ccc2nc[nH]c2c1	none
Oc1ccc(/C=N/Nc2ncnc3nc[nH]c23)cc1	Hck-Nef inh 94.9 | Hck Nef conf active
CCn1c(=O)cc(OCC(=O)N2CCCC2)c2ccccc21	none
NS(=O)(=O)c1ccc(N/N=C/c2ccccc2C(=O)O)c([N+](=O)[O-])c1	none
Oc1csc(Cc2nc(-c3ccc(-c4ccccc4)cc3)cs2)n1	none
COc1cccc(/C=N/NC(=O)c2cnn(-c3ccccc3)c2N)c1	Hck-Nef inh 94 | Hck Nef conf inactive
COc1ccc(C(=O)N2CCCC(C(=O)N3CCCCCC3)C2)cc1 (stereo not given)	Hck-Nef inh 56.9 | Hck Nef conf inactive
CCN(CC(=O)NC1CCS(=O)(=O)C1)S(=O)(=O)c1ccc(C)cc1C (stereo not given)	none
Nc1c(C(=O)N/N=C/c2cccnc2)cnn1-c1ccccc1	none
Clc1ccc(/C=N/Nc2ncnc3nc[nH]c23)cc1	Hck-Nef inh 84.1 | Hck Nef conf active
CN1C(=O)C2(NC(=O)c3ccccc3N2C)c2ccccc21 (stereo not given)	none
CCN(C(=O)CCN1C(=O)/C(=C/c2ccccc2)SC1=S)C1CCS(=O)(=O)C1 (stereo not given)	none (no result: TbHK1 inh, Runt-SMMHC FRET, Runt-CBFb FRET, 14-3-3 Bad PPI, Hck-Nef inh)
N#CC1(C#N)C(c2ccccc2)OC23CCCCCC2C1(C#N)C(=N)O3 (stereo not given)	Runt-SMMHC FRET 80, RanGTP-Impb inh inconclusive
C/C=C(\C)C(=O)NCCN1C2=NC[C@@H](Cc3ccccc3)N2C[C@@H]1Cc1ccc(OC)cc1	none (no result: TbHK1 inh, Runt-SMMHC FRET, Runt-CBFb FRET, 14-3-3 Bad PPI, Hck-Nef inh)
O=C(c1cc2c(s1)CCCC2)N1CCN(S(=O)(=O)c2ccccc2C(F)(F)F)CC1	none
O=C(CN1CCN(c2cccc(C(F)(F)F)c2)CC1)Nc1cccc(C(F)(F)F)c1	14-3-3 Bad PPI 74.5
CCOc1ccc(S(=O)(=O)Nc2nc3ccccc3nc2N2CCN(C)CC2)cc1	none
O=C(C1=C[C@@H](c2ccccc2)C[C@@H](OCc2ccc(CO)cc2)O1)N1CCCCCCC1	none
Cc1cc(C)c2c(=O)n(CC(=O)Nc3cccc(F)c3)sc2n1	Runt-SMMHC FRET 65
Cc1ccc(C(=O)N2CCN(c3ccc([N+](=O)[O-])cc3)CC2)o1	none (no result: TbHK1 inh, Runt-SMMHC FRET, Runt-CBFb FRET, 14-3-3 Bad PPI, Hck-Nef inh)
CCN(CC)c1ccc(/C=C2/C(=O)c3ccc(C(=O)O)cc3C2=O)cc1	Hck-Nef inh 55.4 (no result: RanGTP-Impb inh) | Hck Nef conf inactive
CCN1CCCc2cc(CN(CCN3CCOCC3)C(=S)Nc3ccc(OC)c(OC)c3)ccc21	Hck-Nef inh 52.2 | Hck Nef conf inactive
N#Cc1c(-c2cccs2)nc(SCc2ccc(Cl)cc2)[nH]c1=O	Hck-Nef inh 69.4 | Hck Nef conf active
COc1ccc(-c2cc(=O)oc3cc(OCC(=O)c4cccc([N+](=O)[O-])c4)ccc23)cc1	14-3-3 Bad PPI 70[fluorescence artefact?], Hck-Nef inh 80 | Hck Nef conf inactive
Cc1ccc(/C=N/Nc2ncnc3nc[nH]c23)cc1	Hck-Nef inh 93.3 | Hck Nef conf active
Nc1nc2nc(-c3cccs3)cc(C(F)(F)F)n2n1	Runt-SMMHC FRET 91, Runt-CBFb FRET 66, RanGTP-Impb inh 62, Hck-Nef inh 110
N#Cc1ccc(Cl)cc1NC(=O)CSc1nc2nc(-c3cccs3)cc(C(F)(F)F)c2c(=O)[nH]1	Hck-Nef inh 67.3 | Hck Nef conf inactive
Cc1ccc(-c2csc(Nc3ccc(C(=O)O)cc3)[n+]2Cc2ccccc2)cc1	Hck-Nef inh 85 | Hck Nef conf active
Cn1cccc1/C=C1\SC(=O)N(CC(=O)Nc2ccc(Cl)cc2)C1=O	none
Oc1c(/C=C/C=C/C=Nc2ccccc2)sc(=S)n1Cc1ccccc1	Hck-Nef inh 50.2 | Hck Nef conf inactive
O=c1cc(N2CCCCC2)[nH]c(=O)n1C1CCCCC1	none
O=C(CN1CCN(C2CCCCC2)CC1)Nc1ccccc1-c1ccccc1	14-3-3 Bad PPI 83
CC(C)CC(COCc1ccc(Cl)cc1)N1CCN(C(=O)c2ccc(Cl)cc2Cl)CCC1=O (stereo not given)	none
CN(c1ccccc1)S(=O)(=O)c1ccc2c(c1)oc(=O)n2C	none (no result: TbHK1 inh, Runt-SMMHC FRET, Runt-CBFb FRET, 14-3-3 Bad PPI, Hck-Nef inh)
CC(=O)OCC1=C(C(=O)O)N2C(=O)C(NC(=O)c3ccc(COc4c(C)cccc4Cl)o3)C2SC1 (stereo not given)	Hck-Nef inh 76.9 | Hck Nef conf inactive
COc1cccc(-n2c(SCc3cc(=O)oc4cc(O)c(O)cc34)nc3ccccc3c2=O)c1	Runt-CBFb FRET 67, Hck-Nef inh 74 (not shown: Runt-SMMHC FRET)
CC(=O)OCC1=C(C(=O)O)N2C(=O)C(NC(=O)c3ccc(COc4ccc(Cl)cc4)o3)C2SC1 (stereo not given)	Hck-Nef inh 63.6 | Hck Nef conf inactive
CC(C)C(NC(=O)c1ccccc1F)C(=O)NCc1ccc(F)cc1 (stereo not given)	none (no result: TbHK1 inh, Runt-SMMHC FRET, Runt-CBFb FRET, 14-3-3 Bad PPI, Hck-Nef inh)
Cc1ccccc1-n1c(=O)cc(N2CCN(Cc3ccccc3)CC2)[nH]c1=O	none
CCN1CCN(Cc2ccc(NC(=O)c3ccc(C)c(NC(=O)c4ccno4)c3)cc2C(F)(F)F)CC1	Hck-Nef inh 101.2 | Hck Nef conf active
O=C(CCNC(=O)c1ccccc1Cl)Nc1nc(-c2ccc3ccccc3c2)cs1	none
CC(C)(C)C(=O)O/N=C1\CCS(=O)(=O)c2sccc21	none
C=CCn1c(=NC(=O)c2ccco2)sc2cc(C(=O)OCC)ccc21	none
CCNC(=O)CSc1nc2ccccc2c(=O)n1CCCOC(C)C	none
CCCn1c(=NC(=O)c2ccco2)c(C(=O)OCC)cc2c(=O)n3ccccc3nc21	Runt-SMMHC FRET 56, RanGTP-Impb inh 116, Hck-Nef inh 63 (no result: 14-3-3 Bad PPI) | Hck Nef conf inactive
COC(=O)c1ccc(NC(=O)CN2CCN(c3ccccn3)CC2)cc1	none
COCc1cc(C)nc(OCC(=O)N/N=C/c2ccc(-c3cc([N+](=O)[O-])ccc3C)o2)c1C#N	none
CC1=NNC(=O)/C1=C\c1cn(-c2ccccc2)nc1-c1ccc(F)cc1	Hck-Nef inh 86 | Hck Nef conf active
Cc1ccc2nc(NC(=O)c3cccc(-c4cc5ccccc5oc4=O)c3)sc2c1	Hck-Nef inh 63.2 | Hck Nef conf inactive
O=C(c1cc2cc(Cl)ccc2[nH]1)N1CCN(C(=O)c2ccco2)CC1	none (no result: TbHK1 inh, Runt-SMMHC FRET, Runt-CBFb FRET, 14-3-3 Bad PPI, Hck-Nef inh)
CSc1nsc(/C=C/Nc2ccc(F)cc2F)c1C#N	Hck-Nef inh 51.1 (no result: RanGTP-Impb inh) | Hck Nef conf inactive
Cc1cc(C)c2c(n1)SCC(=O)N2CC(=O)Nc1ccc(F)cc1	none (no result: TbHK1 inh, Runt-SMMHC FRET, Runt-CBFb FRET, 14-3-3 Bad PPI, Hck-Nef inh)
COc1cc(/C=C/C(=O)OCC(=O)Nc2ccc(C)cc2[N+](=O)[O-])ccc1O	Hck-Nef inh 60 | Hck Nef conf inactive
